These results are taken from ChEMBL document CHEMBL1126909, “Synthesis and pharmacological examination of benzofuran, indan, and tetralin analogues of 3,4-(methylenedioxy)amphetamine” (J Med Chem, 1993).

Assay type in all cases: functional
For test [1], the species on record is Rattus norvegicus. In words: Inhibitory concentration against [3H]- 5-HT uptake in crude rat synaptosomes. Particulars: Brain. Summed up: (§1)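 Crude synaptosomes from male Sprague-Dawley rat tissue homogenised in ice-cold isotonic sucrose. Preincubated 5 min at 37 °C under aeration with pargyline (final 100 μM), then chilled. Tritiated transmitter added at 10 nM final and uptake run 5 min at 37 °C. Catecholamine buffer had 0.06 mM ascorbate. Filtered and counted by scintillation. 9–10 concentrations in triplicate, 3–4 experiments, four-parameter logistic fit for IC50 ± SEM.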

The species entered for test [2] is Rattus norvegicus. The experiment in a line: Inhibitory concentration against [3H]- NE uptake in crude rat synaptosomes. Particulars: Brain. Summed up:
as §1

Test [3] is filed under the species Rattus norvegicus. In words: Inhibitory concentration against [3H]- DA uptake in crude rat synaptosomes. Particulars: Brain. Summed up: as §1
The species entered for test [4] is Rattus norvegicus. The experiment in a line: Tested for drug-discrimination stimulus effect in S-1c trained rats. Summed up:
(§2)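 Male Sprague-Dawley rats (175–200 g) held at about 80% of free-feeding weight were trained on two levers to tell (S)-1c·HCl 1.75 mg/kg from saline. Test drugs were given in 0.9% saline, ip, 30 min before sessions run under extinction. A session ended at 50 presses on one lever, or was scored disrupted if not done within 5 min. %SDL counts nondisrupted rats. ED50 and 95% CI were derived by Litchfield–Wilcoxon.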

The subject of test [5] is Rattus norvegicus. The experiment in a line: Percentage of nondisrupted animals selecting drug liver in 3 trained at 0.643 mg/kg; SDL. In outline:
(§3)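 Rats and training are as above: male Sprague-Dawley, food-restricted, with training doses per drug group. Test drug was given ip in saline 30 min before extinction sessions. %SDL is the share of nondisrupted rats reaching 50 presses on the drug lever. A rat not completing 50 presses in 5 min was scored as disrupted.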

The subject of test [6] is Rattus norvegicus. In words: Tested for drug-discrimination stimulus effect at 0.429 mg/kg; 0.24-0.57. Summed up:
as §2

Test [7] relates to Rattus norvegicus. In words: Number of animals tested to that of number of animals disrupted in 3 trained at 0.215 mg/kg; Number of animals tested=11. Summed up:
(§4)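 Drug-discrimination rats were male Sprague-Dawley, 175–200 g, kept at about 80% of free-feeding weight. They were trained against saline on (S)-1c·HCl 1.75 mg/kg, 3·HCl 1.71 mg/kg or (S)-amphetamine sulfate 1 mg/kg. Test drug was given ip in 0.9% saline at 1 mL/kg, 30 min before sessions run under extinction. A session ended at 50 presses on one lever; failing 50 presses within 5 min was scored as disrupted.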

Test [8] relates to Rattus norvegicus. In words: Percentage of nondisrupted animals selecting drug liver in 3 trained at 0.429 mg/kg; SDL. Summed up:
as §3

Test [9] has as its system Rattus norvegicus. The experiment in a line: Number of animals tested to that of number of animals disrupted in 3 trained at 0.108 mg/kg; Number of animals tested=8. In outline: as §4
Test [10] has as its system Rattus norvegicus. The experiment in a line: Number of animals tested to that of number of animals disrupted in S-1c trained at 0.857 mg/kg; Number of animals tested=10. In outline:
as §4

Test [11] deals with Rattus norvegicus. The experiment in a line: Percentage of nondisrupted animals selecting drug liver in 3 trained at 1.286 mg/kg; SDL. Summed up: as §3
The subject of test [12] is Rattus norvegicus. In words: Percentage of nondisrupted animals selecting drug liver in 3 trained at 0.857 mg/kg; SDL. Summed up: as §3
Test [13] has as its system Rattus norvegicus. The experiment in a line: Number of animals tested to that of number of animals disrupted in 3 trained at 0.429 mg/kg; Number of animals tested=12. In outline:
as §4

In test [14] the test system is Rattus norvegicus. The experiment in a line: Percentage of nondisrupted animals selecting drug liver in S-1c trained at 0.643 mg/kg; SDL.
Test [15] deals with Rattus norvegicus. The experiment in a line: Percentage of nondisrupted animals selecting drug liver in 3 trained at 0.108 mg/kg; SDL. Summed up: as §3
The test system of test [16] is Rattus norvegicus. The experiment in a line: Number of animals tested to that of number of animals disrupted in S-1c trained at 0.215 mg/kg; Number of animals tested=10. Summed up: as §4
Test [17] concerns Rattus norvegicus. The experiment in a line: Percentage of nondisrupted animals selecting drug liver in S-1c trained at 0.429 mg/kg; SDL.
Test [18] has as its system Rattus norvegicus. The experiment in a line: Percentage of nondisrupted animals selecting drug liver in S-1c trained at 0.215 mg/kg; SDL. Summed up: as §3
The species entered for test [19] is Rattus norvegicus. In words: Inhibitory concentration against [3H]- DA uptake, p<0.0001.
Test [20] has as its system Rattus norvegicus. In words: Number of animals tested to that of number of animals disrupted in 3 trained at 0.857 mg/kg; Number of animals tested=11. In outline:
as §4

The subject of test [21] is Rattus norvegicus. In words: Number of animals tested to that of number of animals disrupted in S-1c trained at 0.429 mg/kg; Number of animals tested=11. Summed up: as §4
The subject of test [22] is Rattus norvegicus. The experiment in a line: Number of animals tested to that of number of animals disrupted in 3 trained at 1.286 mg/kg; Number of animals tested=8. In outline:
as §4

The subject of test [23] is Rattus norvegicus. In words: Number of animals tested to that of number of animals disrupted in 3 trained at 0.643 mg/kg; Number of animals tested=12. In outline: as §4
Test [24] has as its system Rattus norvegicus. In words: Percentage of nondisrupted animals selecting drug liver in S-1c trained at 0.857 mg/kg; SDL.
The subject of test [25] is Rattus norvegicus. In words: Tested for drug-discrimination stimulus effect at 0.215 mg/kg; 0.31-0.74.
Test [26] concerns Rattus norvegicus. In words: Percentage of nondisrupted animals selecting drug liver in 3 trained at 0.215 mg/kg; SDL. Summed up: as §3
For test [27], the system named is Rattus norvegicus. In words: Number of animals tested to that of number of animals disrupted in S-1c trained at 0.643 mg/kg; Number of animals tested=10. Summed up:
as §4

The IC50 is the concentration needed to halve the response being measured. Consider `CC(N)Cc1ccc2c(c1)CCCC2` (configuration not stated), for which the IC50 in [1] is 121 nM; in test [2], 3.37 µM; in test [3], 6.44 µM.

As a reminder, the ED50 is the dose at which the effect has come halfway, by size or by number of responders. The low end stands for greater potency, the high end for weaker potency. As for `CCC(Cc1ccc2c(c1)OCO2)NC` (configuration not stated), the ED50 in test [4] worked out at 0.79 mg/kg.

As for `CC(N)Cc1ccc2c(c1)CCO2` (configuration not stated), the SDL in [5] turned out to be 75%; in test [8], 50%; in [11] it was 100%; in test [12], 86%; in test [14], 71%; in test [15] it was 0%. The SDL was 50% in [17], 25% in test [18], 100% in test [24] and 33% in [26]. The IC50 in test [1] stood at 130 nM; in test [19], 7.09 µM; in [2], 3.24 µM. Further, the ED50 in test [6] stood at 0.37 mg/kg; in [25] it was 0.48 mg/kg. Moreover, the Activity in test [7] is recorded as 8; in test [9], 3; in test [10] it was 4; in test [13] it was 6; in [16] it was 2; in test [20] it was 4. Further, the Activity came out at 5 in test [21], 5 in [22], 4 in [23] and 3 in test [27].

In the case of `CC(N)Cc1ccc2c(c1)OCO2` (configuration not stated) [TENAMFETAMINE], the IC50 stood at 369 nM in [1], 0.629 µM in [2] and 1.36 µM in test [3].
